# Screening results (PubChem BioAssay)
# The list is not random: actives were taken first. Their share in the collection is about 29%.
# CYP2C19 inhib = blocks human cytochrome P450 2C19 | P33261 | CYP2C19 Supersomes, luciferin-H EGE luminescence, 30 min | inhibition, % at 5 µM | 96,000 compounds, 21% hits;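 active = CYP2C19 inhibition above a set limit at 5 µM in the primary screen, cut at about 50% in these data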;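 note: plate controls were negative control wells for no effect and 2.5 mM tranylcypromine positive control for full effect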
# Target sequence (P33261 whole entry, looked up): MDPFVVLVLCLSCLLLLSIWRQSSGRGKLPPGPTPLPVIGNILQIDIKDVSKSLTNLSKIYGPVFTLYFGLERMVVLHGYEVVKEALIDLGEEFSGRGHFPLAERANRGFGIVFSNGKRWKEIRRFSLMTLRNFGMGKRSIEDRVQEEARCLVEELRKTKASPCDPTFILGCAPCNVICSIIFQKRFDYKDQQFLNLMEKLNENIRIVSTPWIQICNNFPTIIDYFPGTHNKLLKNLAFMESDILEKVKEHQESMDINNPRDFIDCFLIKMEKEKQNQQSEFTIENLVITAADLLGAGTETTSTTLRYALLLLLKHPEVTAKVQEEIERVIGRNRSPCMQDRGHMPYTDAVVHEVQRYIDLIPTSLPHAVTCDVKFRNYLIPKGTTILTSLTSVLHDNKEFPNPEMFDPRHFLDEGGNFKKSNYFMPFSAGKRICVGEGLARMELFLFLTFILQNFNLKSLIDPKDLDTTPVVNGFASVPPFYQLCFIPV
# CYP2C9 activ = CYP2C9 (human) activation | P11712 | recombinant CYP2C9, luciferin-H conversion, luminescence; stronger effect = higher value; factor 1 = untreated enzyme, 0 = blocked | activation factor at 5 µM | 96,000 compounds, 1.4% hits;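 active = activation factor of 2 or more for CYP2C9 at a 5 µM dose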;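 note: 0 = sulfaphenazole-blocked wells and 1 = vehicle-only wells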
# Ecoli tolC = growth inhibitors of E. coli BW25113 tolC mutant. OD615. growth inhibition, % at 10 µM (by protocol). 65,000 compounds, 2.2% hits;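 active = growth inhibition at or above a cutoff equal to the mean over every tested compound plus 3 SD, cut at about 60% in these data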;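 note: growth measured after 20 h incubation at 37 °C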
#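 Test system: E. coli BW25113 ΔtolC::kan bacteria | Medium: Kanamycin-containing LB broth (50 µg/mL) | Dosing: One dose of 10 µM final | Times: 20 h incubation with compound, 37 °C | Detection: Optical density read at 615 nm | Read-out basis: Percent growth inhibition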
# CYP2C19 activ = cytochrome P450 2C19 (human) activation | P33261 | recombinant CYP2C19, luciferin-H EGE luminescence; stronger effect = higher value; 0 = fully inhibited enzyme, 1 = untreated enzyme | activation factor at 5 µM | 96,000 tested, under 10 active | AID 1025;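 active = activation factor of at least 2 at 5 µM in the primary screen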;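 note: 0 = wells with 2.5 mM tranylcypromine and 1 = vehicle-only wells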
# Ecoli WT expand = growth inhibitors of E. coli BW25113 wild type | growth inhibition, % at 100 µM | OD600 absorbance | 98,000 compounds, 0.15% hits;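 active = growth inhibition above about 50% at one test dose, limit read from the data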;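 note: growth measured after 20 h incubation at 37 °C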
# CYP2C9 inh = human CYP2C9 inhibition | AID 777 | CYP2C9 Supersomes, luciferin-H conversion, luminescence | 96,000 compounds, 20% hits | P11712 | inhibition, % at 5 µM;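 active = blocking of liver enzyme CYP2C9 beyond about 50% at 5 µM, limit read from the data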
# * = called active by the depositor; x = no result shown.
SMILES,CYP2C19 inhib,CYP2C9 activ,Ecoli tolC,CYP2C19 activ,Ecoli WT expand,CYP2C9 inh
O=[N+]([O-])c1cc(S(=O)(=O)Nc2cccc(C(F)(F)F)c2)ccc1-n1nnc2ccccc21,93*,0,x,0.1,4,98*
O=C1c2oc3ccccc3c(=O)c2C(c2ccc(Br)cc2)N1c1ncccn1 (stereo not given),x,x,-12,x,x,x
COc1cc(CN2CCN(S(=O)(=O)c3ccc(NC(C)=O)cc3)CC2)cc(OC)c1O,10,0.6,3,0.9,-7,35
COC(=O)c1c(N)c(C#N)c2n1CCCCC2,76*,0.9,-6,0.2,1,6
CCN(CC)S(=O)(=O)c1cc(Br)c(C)cc1OC,41,2*,20,0.6,0,-104
O=C1CC(c2ccccc2)CCc2sccc2N1 (stereo not given),66*,0.7,x,0.3,-3,26
CC[C@H]1OC(=O)C[C@@H](O)[C@H](C)[C@@H](O[C@@H]2O[C@H](C)C[C@H](N(C)C)[C@H]2O)[C@@H](CC=O)C[C@@H](C)C(=O)C=C[C@]2(C)O[C@H]2[C@@H]1C,x,x,3,x,x,x
O=C(NCc1ccccc1)C(c1cccnc1)N(Cc1ccco1)C(=O)c1ccccn1 (stereo not given),8,0.7,-31,0.9,-2,32
COc1ccc(-c2nc3cc(NC(=O)c4ccc5c(c4)OCO5)ccc3o2)cc1,10,0.9,-6,0.9,-19,5
Cc1cc2c(c(Sc3ccccc3)n1)C(=O)OC2,50*,0.7,-19,0.5,-1,27
CN1CCc2c(sc3c2C(=O)NC(c2ccco2)N3)C1 (stereo not given),-3,1,-8,1,-2,-5
CC1(C)C(=O)OC(c2ccccc2)C2(CCCC2)C1=O (stereo not given),90*,0.8,x,0.1,-1,21
COc1ccc(/C=N/NC(=O)c2ccc3ccccc3c2)cc1OS(=O)(=O)c1ccc(NC(C)=O)cc1,78*,0.1,x,0.2,-9,87*
Fc1ccc2nc3[nH]c4ccccc4c3nc2c1,-4,0.9,36,1,-5,8
Cn1nnnc1SCCNCc1ccncc1,44,0.6,-14,0.6,-11,39
CCOc1cc(C)c(S(=O)(=O)Nc2ccc(Cl)cn2)cc1C,78*,0.1,24,0.2,-3,95*
O=C(CCC(=O)N1CCN(c2ccccn2)CC1)Nc1nnc(C2CCCCC2)s1,16,0.9,3,0.8,-7,10
COc1ccc(NC(=O)c2ccc(C(=O)c3cc(OC)ccc3OC)cc2)cc1,0,0.9,x,1,-15,11
O=C(COC(=O)CCCNC(=O)c1ccc(Cl)cc1)NC1CC1,-15,1.1,-6,1.2,2,-12
CC(=O)CCc1ccc2oc(C(=O)O)c(C)c2c1,1,1,0,1,-7,4
O=C(Nc1ccc(F)cc1)N1CCN(c2nc3ccccc3s2)CC1,24,0.7,31,0.8,5,33
CSc1nc(NCc2ccco2)c2ccccc2n1,64*,0.4,x,0.4,4,64*
N#Cc1nc(-c2ccco2)oc1N1CCc2ccccc2C1,68*,0.1,35,0.3,-5,86*
Cc1nn(CC#N)c(=O)n1-c1ccccc1F,-1,1.1,x,1,8,-7
Cc1ccccc1N1CCN(C(=O)CCN2C(=O)c3ccccc3C2=O)CC1,14,0.9,x,0.9,0,11
Cc1ccnc2c(N3C(=O)C4C5C=CC(C5)C4C3=O)cccc12 (stereo not given),-16,1.2,-21,1.2,4,-23
CCOC(=O)c1c(-c2cccs2)csc1NC(=O)CNCCN1CCOCC1,28,0.3,x,0.7,1,68*
Cc1ccccc1CN1CCN(CC2CC3C=CC2C3)CC1 (stereo not given),61*,0.9,x,0.4,2,13
COC(=O)COc1ccc(S(=O)(=O)Nc2ccc(C(N)=O)cc2)cc1Cl,15,0.6,-3,0.9,1,42
CCCCCCCCCCCC(=O)N/N=C/c1ccco1,26,0.4,x,0.7,-4,56*
